≈ marks a conversion by molar mass, not a printed value. Calls of active or inactive are those of the source. The rule behind the calls is not given here.
Key:
[1] = test system: Aspergillus niger; test: Antifungal activity against Aspergillus niger at 25 ug/ml after 96 hr by spectrophotometry; format: functional, organism-based
Method in brief: (§1)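 Spores from 4-week-old cultures grown on PDA at 24 °C in the dark were rinsed off in sterile water and adjusted to 1 × 10⁵ spores mL^-1. Spores were incubated with serial dilutions in PDB in 96-well plates at 37 °C under humidity. Controls were DMSO vehicle and (+)-catechin.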

[2] = test system: Penicillium sp.; test: Antifungal activity against Penicillium sp. at 25 ug/ml after 96 hr by spectrophotometry; format: functional, organism-based; method in brief: as §1
[3] = test system: Fusarium oxysporum; test: Antifungal activity against Fusarium oxysporum at 12.5 to 25 ug/ml after 96 hr by spectrophotometry; format: functional, organism-based
Method in brief: (§2)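 Spore germination assay. Spores taken from 4-week-old PDA cultures kept in the dark at 24 °C and adjusted to 1 × 10⁵ spores/mL. 100 µL of spores added to serial dilutions of derivatives in PDB, from 1 mg/mL DMSO stocks. Value is the minimum concentration inhibiting germination. DMSO-only controls.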

[4] = test system: Trichoderma viride; test: Antifungal activity against Hypocrea rufa at 12.5 to 25 ug/ml after 96 hr by spectrophotometry; format: functional, organism-based; method in brief: as §2
[5] = test system: Trichoderma reesei; test: Antifungal activity against Trichoderma reesei at 12.5 to 25 ug/ml after 96 hr by spectrophotometry; format: functional, organism-based; method in brief: as §2
[6] = test system: Pseudomonas fluorescens; test: Bactericidal activity against Pseudomonas fluorescens at 3.1 ug/ml after 24 hr by BacLight bacterial viability fluorescence assay; format: functional, organism-based
[7] = test system: Erwinia amylovora; test: Bactericidal activity against Erwinia amylovora at 1.6 ug/ml after 24 hr by BacLight bacterial viability fluorescence assay; format: functional, organism-based
[8] = test system: Pectobacterium carotovorum; test: Bactericidal activity against Pectobacterium carotovorum at 3.1 ug/ml after 24 hr by BacLight bacterial viability fluorescence assay; format: functional, organism-based
[9] = test system: Xanthomonas campestris; test: Bactericidal activity against Xanthomonas euvesicatoria at 6.3 ug/ml after 24 hr by BacLight bacterial viability fluorescence assay; format: functional, organism-based
[10] = test system: Pectobacterium carotovorum; test: Antibacterial activity against Pectobacterium carotovorum after 24 hr by spectrophotometry; format: functional
Method in brief: (§3)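 Bacterial isolates grown overnight at 37 °C to OD600 0.2. 5 µL of suspension incubated with serial dilutions of derivatives (100 to 0.05 µg) from 1 mg/mL DMSO stocks, 37 °C for 24 h. OD600 read; net growth is OD after 24 h minus OD at start. Percent inhibition is (untreated − treated)/untreated × 100. Two separate replicates. DMSO-only controls.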

[11] = test system: Erwinia amylovora; test: Antibacterial activity against Erwinia amylovora after 24 hr by spectrophotometry; format: functional; method in brief: as §3
[12] = test system: Xanthomonas campestris; test: Antibacterial activity against Xanthomonas campestris pv. vesicatoria after 24 hr by spectrophotometry; format: functional; method in brief: as §3
[13] = test system: Pseudomonas fluorescens; test: Antibacterial activity against Pseudomonas fluorescens after 24 hr by spectrophotometry; format: functional; method in brief: as §3
[14] = test system: Centaurea maculosa; test: Herbicidal activity against Centaurea maculosa assessed as inhibition of root differentiation at 200 ug/ml after 7 days; format: functional, organism-based
Method in brief: (§4)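 Ten-day-old seedlings were placed in 5 mL liquid MS basal medium and given filter-sterilized compound at 10, 50, 100 or 200 µg mL^-1. Controls received a methanol vehicle. Cultures were kept at 27 ± 2 °C, shaken at 90 rpm, under 24 µmol m^-2 s^-1 light for 7 days. Shoot and root differentiation were given as percent inhibition versus untreated control, mean ± SD, n = 5.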

[15] = test system: Ocimum basilicum; test: Herbicidal activity against Ocimum basilicum assessed as shoot growth inhibition at 200 ug/ml after 7 days; format: functional, organism-based; method in brief: as §4
[16] = test system: Solanum lycopersicum; test: Herbicidal activity against Solanum lycopersicum (tomato) assessed as shoot growth inhibition at 200 ug/ml after 7 days; format: functional, organism-based; method in brief: as §4
[17] = test system: Gaillardia aristata; test: Herbicidal activity against Gaillardia aristata assessed as shoot growth inhibition at 200 ug/ml after 7 days; format: functional, organism-based; method in brief: as §4
[18] = test system: Penicillium sp.; test: Antifungal activity against Penicillium sp. at 12.5 to 25 ug/ml after 96 hr by spectrophotometry; format: functional, organism-based; method in brief: as §2
[19] = test system: Aspergillus niger; test: Antifungal activity against Aspergillus niger at 12.5 to 25 ug/ml after 96 hr by spectrophotometry; format: functional, organism-based; method in brief: as §2
[20] = test system: Arabidopsis thaliana; test: Herbicidal activity against Arabidopsis thaliana assessed as shoot growth inhibition at 200 ug/ml after 7 days; format: functional, organism-based; method in brief: as §4
[21] = test system: Centaurea maculosa; test: Herbicidal activity against Centaurea maculosa assessed as shoot growth inhibition at 200 ug/ml after 7 days; format: functional, organism-based; method in brief: as §4
[22] = test system: Fusarium oxysporum; test: Antifungal activity against Fusarium oxysporum at 25 ug/ml after 96 hr by spectrophotometry; format: functional, organism-based; method in brief: as §2

Row | MIC [10] [µg/mL] | MIC [11] [µg/mL] | MIC [12] [µg/mL] | MIC [13] [µg/mL] | Structure (SMILES) | Activity [3] | Activity [4] | Activity [5] | Activity [6] | Activity [7] | Activity [8] | Activity [9] | Activity [18] | Activity [19] | other results
1 | 12.5 (≈ 37.8 µM) | 12.5 (≈ 37.8 µM) | 12.5 (≈ 37.8 µM) | 12.5 (≈ 37.8 µM) | CC1(C)OC2Cc3c(O)cc(O)cc3OC2c2cc(O)c(O)cc21 (racemic) | inactive | inactive | inactive | Active | Active | Active | Active | inactive | inactive | inhibition [14]: Active; growth inhibition (GI) [15]: Active; growth inhibition (GI) [16]: Active; growth inhibition (GI) [17]: Active; growth inhibition (GI) [20]: Active; growth inhibition (GI) [21]: Active
2 | 1.6 (≈ 4.84 µM) | 3.1 (≈ 9.38 µM) | 6.3 (≈ 19.1 µM) | 3.1 (≈ 9.38 µM) | CC1(C)O[C@H]2Cc3c(O)cc(O)cc3O[C@@H]2c2cc(O)c(O)cc21 | inactive | inactive | inactive | Active | Active | Active | Active | inactive | inactive | 
3 | 1.6 (≈ 5.51 µM) | 1.6 (≈ 5.51 µM) | 1.6 (≈ 5.51 µM) | 1.6 (≈ 5.51 µM) | Oc1cc(O)c2c(c1)O[C@H](c1ccc(O)c(O)c1)[C@@H](O)C2 [CIANIDANOL] | Active | Active | Active | Active | Active | Active | Active | Active | Active | 

The next lines start with the molecule.

Row | Structure (SMILES) | MIC [10] [µg/mL] | MIC [11] [µg/mL] | MIC [12] [µg/mL] | MIC [13] [µg/mL] | Activity [3] | Activity [4] | Activity [5] | Activity [6] | Activity [7] | Activity [8] | Activity [9] | Activity [18] | Activity [19] | other results
4 | COc1cc(OC)c2c(c1)O[C@H](c1ccc(OC)c(OC)c1)[C@@H](O)C2 [CATECHIN TETRAMETHYLETHER] | 6.3 (≈ 18.2 µM) | 25 (≈ 72.2 µM) | 25 (≈ 72.2 µM) | 6.3 (≈ 18.2 µM) | inactive | inactive | inactive | Active | Active | Active | Active |  |  | Activity [1]: Active; Activity [2]: Active
5 | CC(=O)Oc1cc(OC(C)=O)c2c(c1)O[C@H](c1ccc(OC(C)=O)c(OC(C)=O)c1)[C@@H](OC(C)=O)C2 [CATECHIN PENTAACETATE] | 6.3 (≈ 12.6 µM) | 6.3 (≈ 12.6 µM) | 6.3 (≈ 12.6 µM) | 6.3 (≈ 12.6 µM) |  | inactive | inactive | Active | Active | Active | Active | inactive | inactive | Activity [22]: Active
6 | Oc1cc(O)c2c(c1)OC(c1ccc(O)c(O)c1)C(O)C2 (racemic) |  |  |  |  | inactive | inactive | inactive | Active | Active | Active | Active | inactive | inactive | 
7 | CC(=O)Oc1cc(OC(C)=O)c2c(c1)OC(c1ccc(OC(C)=O)c(OC(C)=O)c1)C(OC(C)=O)C2 (racemic) [(+/-)-PENTAACETYLCATECHIN] | 25 (≈ 50 µM) | 25 (≈ 50 µM) | 25 (≈ 50 µM) | 12.5 (≈ 25 µM) | inactive | inactive | inactive | Active | Active | Active | Active | inactive | inactive | 
8 | COc1cc(OC)c2c(c1)OC(c1ccc(OC)c(OC)c1)C(O)C2 (racemic) | 6.3 (≈ 18.2 µM) | 12.5 (≈ 36.1 µM) | 12.5 (≈ 36.1 µM) | 12.5 (≈ 36.1 µM) | inactive | inactive | inactive | Active | Active | Active | Active | inactive | inactive | inhibition [14]: Active; growth inhibition (GI) [15]: Active; growth inhibition (GI) [16]: Active; growth inhibition (GI) [17]: Active; growth inhibition (GI) [20]: Active; growth inhibition (GI) [21]: Active

Reference: ChEMBL document CHEMBL3044548, “Phytotoxic and antimicrobial activities of catechin derivatives” (2004)
